The list is not random: actives were taken first. Their share in the collection is about 3.1%.
rCAG RNA binder: molecules binding r(CAG) RNA repeats | r(CAG) RNA repeat, TO-PRO-1 dye displacement fluorescence | inhibition, % at 3 µM | hit rate 1.3% among 370,000 | AID 651821;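 active means inhibition above the plate cutoff, the mean of all test compounds on that plate plus 3 SD, cut at about 35% in these data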;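 further: higher means more dye released from RNA so lower well fluorescence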
ATG4B inh: ATG4B (human) cysteine protease inhibition. ATG4B cleavage of LC3-PLA2, NBD-HPC fluorescence, 1 h. inhibition, % at 8.33 µM. hit rate 0.51% among 340,000. AID 504462; in the data active means inhibition above about 40%
CSN deneddyl inh: CSN deneddylation inhibition; Purified CSN, SCF-Nedd8-OG deneddylation, fluorescence polarization; Q92905; inhibition, % at 12.5 µM; hit rate 0.38% among 360,000;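 active means pattern-corrected inhibition above about 35%, with an unprinted fluorescence ratio check between 0.5 and 1.5, limit read from the data, passing the limit was not always enough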
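Material: human Csn5 produced in HEK293T cells; Input: enzyme 0.24 nM; Reagent: SCFSkp2-Nedd8OG substrate at 10 nM final; Dosing: 12.5 µM compound; Incubation: 90 min reaction at room temperature; Detection: fluorescence polarization of the substrate; Evaluation: % inhibition of substrate cleavage by Csn5; Control set: substrate-only high control, full reaction low control.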
LEDGF integ inh: blocks HIV-1 LEDGF/p75-dependent DNA integration; TR-FRET IN-LEDGF/p75 DNA integration, Eu/Cy5; inhibition, % at 3.7 µM; hit rate 0.64% among 370,000;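 active means inhibition above the screen-wide mean plus 3 SD, cut at about 13% in these data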;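 further: signal is the Cy5 over europium emission ratio at 671 and 618 nm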
UHRF1 binding: human UHRF1 methylated DNA binding inhibitors | AID 687016 | inhibition, % at 4.4 µM | UHRF1 binding to methylated oligo, TR-FRET | hit rate 0.75% among 370,000 | Q96T88; in the data active means inhibition above about 21%;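 further: UHRF1 SRA domain binding a hemimethylated CpG hairpin DNA probe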
MBD2 inh: MBD2-methylated oligo binding inhibition; Q9UBB5; TR-FRET, MBD2 binding to methylated oligonucleotide; inhibition, % at 4.4 µM; hit rate 0.31% among 370,000; AID 686964; in the data active means inhibition above about 13%
rCAG binder conf: r(CAG) RNA repeat binding, confirmation. shares compounds with rCAG RNA binder. TO-PRO-1 dye displacement fluorescence. inhibition, % at 3 µM. hit rate 70% among 4,300;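 active means inhibition above a per-plate cutoff, the mean inhibition of sample wells plus 3 SD, cut at about 35% in these data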;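 further: loss of TO-PRO-1 fluorescence as compound displaces dye from 1x1 AA loop RNA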
DNA CAG counter: DNA CAG dye complex inhibition counter-screen. d(CAG) DNA oligo TO-PRO-1 dye displacement, fluorescence. hit rate 94% among 4,300. inhibition, % at 3 µM. shares compounds with rCAG RNA binder;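 active means inhibition above its plate's cutoff, the mean test-well inhibition plus 3 SD, cut at about 4.8% in these data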;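 further: hits displace the dye from DNA and so lower well fluorescence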
CSN deneddyl val: Csn5 (human) deneddylation inhibition, single-concentration validation. shares compounds with CSN deneddyl inh. Csn5 deneddylation of SCF-Nedd8OG, fluorescence polarization, 90 min. inhibition, % at 16.6 µM. hit rate 62% among 540. AID 720654; in the data active means inhibition above about 50%
MMP2 cntr CSN: MMP-2 (human) inhibition, counter-screen for CSN hits | AID 720655 | shares compounds with CSN deneddyl inh | inhibition, % at 16.6 µM | hit rate 33% among 540 | recombinant MMP-2, FRET substrate fluorescence, 60 min;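 active means corrected plate-normalized z-score of 5 or more, or -5 or less, or inhibition of 15% or more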
Thrombin cntr: blocks bovine thrombin in a CSN deneddylation counter-screen; hit rate 49% among 540; bovine thrombin cleavage of Ub4-pepOG, fluorescence polarization; inhibition, % at 16.6 µM; AID 720656; shares compounds with CSN deneddyl inh;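 active means inhibition at or above a set limit, with a fluorescence interference ratio between 0.5 and a set maximum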
Target sequence (P00735 whole entry, looked up): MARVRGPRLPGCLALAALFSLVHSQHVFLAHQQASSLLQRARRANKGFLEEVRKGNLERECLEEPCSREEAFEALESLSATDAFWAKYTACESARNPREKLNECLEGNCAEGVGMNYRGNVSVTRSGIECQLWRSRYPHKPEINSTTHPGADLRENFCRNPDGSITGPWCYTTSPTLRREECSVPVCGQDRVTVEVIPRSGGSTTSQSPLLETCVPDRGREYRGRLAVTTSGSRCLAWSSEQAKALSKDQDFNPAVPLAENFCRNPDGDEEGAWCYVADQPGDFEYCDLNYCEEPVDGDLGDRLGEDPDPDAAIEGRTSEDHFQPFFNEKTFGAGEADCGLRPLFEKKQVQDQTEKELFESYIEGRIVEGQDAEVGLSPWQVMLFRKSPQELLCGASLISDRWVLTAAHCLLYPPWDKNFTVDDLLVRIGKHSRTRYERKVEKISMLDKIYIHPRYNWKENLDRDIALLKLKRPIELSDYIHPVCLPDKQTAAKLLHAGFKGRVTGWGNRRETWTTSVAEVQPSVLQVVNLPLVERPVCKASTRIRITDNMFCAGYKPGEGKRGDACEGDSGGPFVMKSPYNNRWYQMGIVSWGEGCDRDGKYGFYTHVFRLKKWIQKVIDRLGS
UHRF1 ctr MBD2: counter-screen for MBD2 inhibitors: human UHRF1 methylated DNA binding inhibitors | shares compounds with MBD2 inh | UHRF1 binding to methylated oligonucleotide, TR-FRET | inhibition, % at 4.4 µM | hit rate 25% among 1,000; in the data active means inhibition above about 21%;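 further: UHRF1 SRA domain binding a labeled hemimethylated CpG hairpin DNA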
MBD2 DBD conf: MBD2-DBD methyl-DNA binding inhibition, TR-FRET confirmation; shares compounds with MBD2 inh; TR-FRET MBD2-DBD binding to methylated oligonucleotide; inhibition, % at 4.4 µM; hit rate 26% among 1,000
IN multimer act: counter-screen for LEDGF/p75 integration inhibitors: HIV-1 integrase multimerization activators; shares compounds with LEDGF integ inh; TR-FRET HIV-1 integrase multimerization, biochemical; activation, % at 7.7 µM; hit rate 17% among 2,000; AID 1053131; in the data active means activation above about 8.9%
TR-FRET interf: counter-screen for LEDGF/p75 integration inhibitors: TR-FRET optical interference; 2,000 tested, under 10 active; TR-FRET optical interference counterscreen, HIV-1 IN multimerization; inhibition, % at 7.7 µM; shares compounds with LEDGF integ inh; AID 1053135;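 active means inhibition above the mean over all tested compounds plus 3 SD, which no compound reached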
IN-LEDGF confirm: LEDGF/p75-dependent HIV-1 integration inhibition, confirmation | shares compounds with LEDGF integ inh | TR-FRET LEDGF/p75-dependent HIV-1 integration, biochemical | inhibition, % at 3.7 µM | hit rate 36% among 2,000
Of the large screens only hits and unclear results are named; the others gave an inactive call (follow-up assays come after a bar, where shown). Unless noted, no stated cut-off is given here; in the data, active means inhibition above about 14%; inactive means the rest.

NS(=O)(=O)c1ccc(N/N=C/c2ccc(O)c(O)c2O)c([N+](=O)[O-])c1	rCAG RNA binder 54.7, LEDGF integ inh 72.0 | rCAG binder conf 76.0 | DNA CAG counter 37.7 | IN multimer act 33.2 | TR-FRET interf inactive | IN-LEDGF confirm 85.0
CCc1cc(=O)oc2cc(C)c(CN3CCCC3)c(O)c12	rCAG RNA binder 36, CSN deneddyl inh 37, LEDGF integ inh 35, UHRF1 binding 32, MBD2 inh 15 | rCAG binder conf inactive | DNA CAG counter 13 | CSN deneddyl val 89 | MMP2 cntr CSN inactive | Thrombin cntr inactive | UHRF1 ctr MBD2 inactive | MBD2 DBD conf inactive | IN multimer act inactive | TR-FRET interf inactive | IN-LEDGF confirm 40
O=C(/C(=N/N=C/c1ccc(O)c(O)c1O)c1ccccc1)c1ccccc1	rCAG RNA binder 61, LEDGF integ inh 14 | rCAG binder conf 74 | DNA CAG counter 42 | IN multimer act inactive | TR-FRET interf inactive | IN-LEDGF confirm 28
CCCCN1Cc2c(nc3cc(-c4ccco4)[nH]n3c2=O)C1=O	rCAG RNA binder 66.2, LEDGF integ inh 31.5, UHRF1 binding 62.9, MBD2 inh 24.8 | rCAG binder conf inactive | DNA CAG counter inactive | UHRF1 ctr MBD2 inactive | MBD2 DBD conf inactive | IN multimer act inactive | TR-FRET interf inactive | IN-LEDGF confirm inactive
CS(=O)(=O)N1CCC2(CC1)OCCN2S(=O)(=O)c1ccccc1	none
COC(=O)C1CN(Cc2ccc(OC)cc2)CCS(=O)(=O)N1Cc1cn(Cc2ccccc2)nn1 (stereo unspecified)	none (no result: ATG4B inh, CSN deneddyl inh)
CN(C)c1ccc(C(=O)/C=C/c2ccco2)cc1	none
Cc1ccc(S(=O)(=O)N2c3ccccc3C[C@H]2CC=C(c2ccccc2)c2ccccc2)cc1	none (no result: rCAG RNA binder, ATG4B inh, CSN deneddyl inh)
Cc1ccc(-c2cc(C(=O)NN=Cc3cccc(OCc4ccccc4)c3)[nH]n2)cc1C	none (no result: ATG4B inh, CSN deneddyl inh)
COc1ccc(Br)cc1/C=c1\sc2nc(-c3ccco3)nn2c1=O	rCAG RNA binder 46, CSN deneddyl inh 41, LEDGF integ inh 24, UHRF1 binding 71, MBD2 inh 23 | rCAG binder conf 42 | DNA CAG counter 21 | CSN deneddyl val 70 | MMP2 cntr CSN inactive | Thrombin cntr inactive | UHRF1 ctr MBD2 22 | MBD2 DBD conf inactive | IN multimer act inactive | TR-FRET interf inactive | IN-LEDGF confirm 15
Cc1cccc2cc3c(N)c(C#N)sc3nc12	none
O=C1CC(=O)N(Cc2ccco2)C(=O)N1	rCAG RNA binder 35, CSN deneddyl inh 66, LEDGF integ inh 89, UHRF1 binding 93, MBD2 inh 64 | rCAG binder conf 36 | DNA CAG counter 13 | CSN deneddyl val inactive | MMP2 cntr CSN 25 | Thrombin cntr 44 | UHRF1 ctr MBD2 100 | MBD2 DBD conf 74 | IN multimer act 18 | TR-FRET interf inactive | IN-LEDGF confirm 87
Cn1c(N)c(C(=O)COC(=O)c2cc(-c3ccco3)nc3ccccc23)c(=O)n(C)c1=O	rCAG RNA binder 48.6, LEDGF integ inh 28.7 | rCAG binder conf 45.0 | DNA CAG counter 20.1 | IN multimer act 21.6 | TR-FRET interf inactive | IN-LEDGF confirm 61.6
COc1ccc(C2C(C(=O)Nc3cc(OC)c(OC)c(OC)c3)CCC(=O)N2c2ccc(OC)cc2)cc1 (stereo unspecified)	none (no result: ATG4B inh, CSN deneddyl inh)
CCOC(=O)C1CCCN(C(=O)c2cc(-c3ccco3)nc3ccccc23)C1 (stereo unspecified)	rCAG RNA binder 38.7, LEDGF integ inh 25.2, UHRF1 binding 37.6, MBD2 inh 20.2 | rCAG binder conf inactive | DNA CAG counter 15.4 | UHRF1 ctr MBD2 38.8 | MBD2 DBD conf 24.5 | IN multimer act inactive | TR-FRET interf inactive | IN-LEDGF confirm 47.6
O=C(c1ccccc1)c1ccc2nc(-c3ccco3)c(-c3ccco3)nc2c1	rCAG RNA binder 42, LEDGF integ inh 18 | rCAG binder conf 70 | DNA CAG counter 36 | IN multimer act inactive | TR-FRET interf inactive | IN-LEDGF confirm 35
CC(C)CNS(=O)(=O)c1cc(C(=O)N2CC(C)OC(C)C2)c(Cl)cc1Cl (stereo unspecified)	none
Cc1ccc(/C=C2\C(=O)ON=C2c2ccccc2)o1	none
COC(=O)C1=C(C)N(Cc2ccc(C(F)(F)F)cc2)C(=NCc2ccc3c(c2)OCO3)NC1c1cccc(Cl)c1 (stereo unspecified)	none (no result: ATG4B inh, CSN deneddyl inh)
CC1(C(=O)NS(=O)(=O)c2cccc(F)c2)CCN1C(=O)Cc1ccccc1 (stereo unspecified)	none (no result: ATG4B inh)
Cc1nc(S/C(=C\c2ccc(-c3ccc(C(=O)O)c(Cl)c3)o2)C(=O)O)n[nH]1	rCAG RNA binder 36, CSN deneddyl inh 73, LEDGF integ inh 60, UHRF1 binding 88, MBD2 inh 27 | rCAG binder conf 50 | DNA CAG counter 16 | MMP2 cntr CSN 19 | Thrombin cntr inactive | UHRF1 ctr MBD2 53 | MBD2 DBD conf inactive | IN multimer act 18 | TR-FRET interf inactive | IN-LEDGF confirm 32
O=C(COC(=O)c1ccccc1)Nc1ncc([N+](=O)[O-])s1	rCAG RNA binder 60, LEDGF integ inh 15, UHRF1 binding 44, MBD2 inh 15 | rCAG binder conf 70 | DNA CAG counter 37 | UHRF1 ctr MBD2 48 | MBD2 DBD conf 18 | IN multimer act inactive | TR-FRET interf inactive | IN-LEDGF confirm 34
